# SUMO1-SIM PPI – modulators of SUMO1 protein-protein interactions, primary screen, biochemical, uHTS; Small ubiquitin-related modifier 1 (Homo sapiens), P63165; inhibition, % at 20 µM; SUMO1 binding to a labelled peptide, TR-FRET, 1 h; hit rate 0.33% among 360,000; in the data active = inhibition above about 37%
# Target sequence (P63165 whole entry, looked up): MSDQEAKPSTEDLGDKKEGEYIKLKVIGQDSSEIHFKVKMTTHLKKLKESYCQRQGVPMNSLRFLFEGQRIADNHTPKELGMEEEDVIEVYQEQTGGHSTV
# LMPTP block – LMPTP phosphatase inhibitors, primary screen, biochemical, fluorescence intensity, uHTS; inhibition, % at 20 µM; hit rate 0.22% among 360,000; Low molecular weight phosphotyrosine protein phosphatase (Homo sapiens), P24666; AID 651560, 2012; recombinant LMPTP-A, OMFP fluorogenic substrate;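 active = compounds that cut the enzyme signal by at least half of the control window in the single-dose screen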
# Target sequence (P24666 whole entry, looked up): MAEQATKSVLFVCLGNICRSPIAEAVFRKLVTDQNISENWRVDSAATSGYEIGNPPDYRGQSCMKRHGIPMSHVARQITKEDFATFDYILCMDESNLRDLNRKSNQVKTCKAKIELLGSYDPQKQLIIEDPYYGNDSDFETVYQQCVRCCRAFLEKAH
#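 Buffer or medium: Bis-Tris pH 6.0, DTT, detergent; Assay system: LMPTP-A enzyme; Quantity: 0.625 nM enzyme; Detection: endpoint fluorescence intensity; Times: 50 min dark incubation at room temperature; Controls: substrate-only low control, DMSO enzyme-plus-substrate high control; Doses: single 20 µM dose; Read-out: percent inhibition versus substrate-only and uninhibited controls; Reagent: 400 µM OMFP.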
# STEP inh – STEP phosphatase inhibitors, primary screen, biochemical, fluorescence intensity, uHTS; Tyrosine-protein phosphatase non-receptor type 5 (Homo sapiens), P54829; recombinant STEP, OMFP fluorogenic substrate; inhibition, % at 20 µM; hit rate 0.25% among 360,000;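 active = inhibition at 20 µM, scaled per plate between control wells, above about 37%, limit read from the data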
#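 medium = Bis-Tris buffer pH 6.0, 2.5 mM DTT, 0.005% Tween 20 | test system = STEP (striatal-enriched tyrosine phosphatase) enzyme, cell-free | measure = normalized % inhibition | compound dosing = 20 µM, 1% DMSO | also added = 25 µM OMFP | schedule = reaction 20 min, ambient temperature | measured by = fluorescence read at 480 nm ex / 540 nm em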
# Scp-1 inhibitor – Scp-1 phosphatase inhibitors, primary screen, biochemical, colorimetric, uHTS | Recombinant Scp1, phosphopeptide, malachite green phosphate absorbance | inhibition, % at 20 µM | Carboxy-terminal domain RNA polymerase II polypeptide A small phosphatase 1 (Homo … | hit rate 0.88% among 340,000;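 active = inhibition above about 50% at 20 µM, limit read from the data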
# Target sequence (Q9GZU7 76-261 limits assumed): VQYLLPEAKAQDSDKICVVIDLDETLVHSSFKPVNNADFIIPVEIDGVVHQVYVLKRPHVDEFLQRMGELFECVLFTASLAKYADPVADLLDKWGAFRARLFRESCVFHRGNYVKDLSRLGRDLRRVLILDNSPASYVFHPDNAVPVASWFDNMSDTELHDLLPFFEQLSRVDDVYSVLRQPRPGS
#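 Test system – truncated SCP-1 phosphatase (76-261aa) · Reagent – Phosphorylated 17-residue peptide substrate · Incubation – 45 min room-temperature reaction, 5 min colour, 30 min stabiliser · Detection – colorimetric phosphate reagent with accelerator and stabiliser, absorbance at 630 nm · Measure – % inhibition at 20 µM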
# GRK2 inh – compounds blocking aptamer binding on GRK2 – biochemical, human GRK2, bead flow cytometry, HTS, primary screen | FAM-aptamer displacement from GRK2 | hit rate 0.59% among 330,000 | Beta-adrenergic receptor kinase 1 (Homo sapiens), P25098 | AID 488847, 2010 | inhibition of aptamer binding, % at 10 µM;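 active = inhibition of aptamer binding above 40%, roughly 3 SD of noise, on plates passing a quality check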;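 also: median bead fluorescence of bound FAM aptamer so fluorescent compounds give negative values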
# DNMT1 inh – human DNMT1 methyltransferase inhibitors, primary screen, biochemical, molecular beacon, fluorescence, HinP1I cleavage, uHTS | DNA (cytosine-5)-methyltransferase 1 (Homo sapiens), P26358 | inhibition (reported as % activation of signal), % at 10 µM | hit rate 0.83% among 360,000 | AID 588458, 2011; in the data active = inhibition above about 50%
# STEP inh conf – STEP phosphatase inhibitor hit confirmation, biochemical, fluorescence intensity, single concentration; recombinant STEP, OMFP fluorogenic substrate; inhibition, % at 20 µM; hit rate 32% among 520; shares compounds with STEP inh; call rule not given here
# Numbers stand for hits; . = inactive; / = no result given. A selection: hits, their analogues and other compounds. The true share with any hit is near 2.1%.
SMILES,SUMO1-SIM PPI,LMPTP block,STEP inh,Scp-1 inhibitor,GRK2 inh,DNMT1 inh,STEP inh conf
COc1ccc(NC(=S)N(CCc2ccc(OC)c(OC)c2)Cc2ccccn2)cc1,.,.,48,.,.,.,.
O=C(N/N=C/C=C/c1ccco1)c1cccnc1,.,.,.,.,.,.,/
NC(=O)C1(N2CCCCC2)CCN(C(=S)Nc2ccc(S(N)(=O)=O)cc2)CC1,.,.,92,.,.,.,63
COc1ccc(NC(=S)/N=C(\N)Nc2nc(C)c3ccc(C)cc3n2)cc1,.,.,.,.,.,.,/
COc1ccccc1CCNC(=O)C(=O)NCC1CCCN1S(=O)(=O)c1ccccc1 (stereo not drawn),.,.,.,.,.,.,/
COCCN(C(=S)Nc1ccc(OC)c(Cl)c1)C1CCN(C(C)C)CC1,.,.,71,.,.,.,.
Cc1cc(-c2nnc3sc(-c4ccc(Cl)cc4Cl)nn23)n[nH]1,.,.,86,.,.,.,.
Cc1ccc(COc2ccc(CNCCCN3CCCCCC3=O)cc2)cc1,.,.,75,.,.,.,.
COC(=O)c1ccc(NC(=O)c2cn(-c3ccccc3)nc2-c2ccncc2)cc1,.,.,46,.,.,.,.
Cc1cc(N2CCN(C(=O)c3ccco3)CC2)c2ccccc2n1,.,.,71,.,.,.,.
Cc1ccc(C(=O)Nc2ccc(C(=O)N/N=C/c3cccnc3)cc2)cc1,.,.,75,.,.,.,.
COc1ccc(-c2cccc(CCC(=O)N3CCN(c4cc(C)ccc4C)CC3)c2)cc1,.,.,.,.,.,.,/
COc1ccc(-c2csc3nc(-c4cccnc4)nc(N4CCC(C(N)=O)CC4)c23)cc1OC,.,.,50,.,.,.,.
CCc1ccc(OCC(=O)NNC(=O)CSc2ncnc3sc(C)c(C)c23)cc1,.,.,.,.,.,.,/
CCn1c(CC(=O)Nc2ccc(OC)cc2)nnc1SCC(=O)N1CCOCC1,.,.,.,.,.,.,/
COc1cc(/C=N/NC(=O)c2cc3c(ccc4ccccc43)o2)cc(OC)c1O,.,.,.,/,.,.,/
N#Cc1ccc(C(=O)N2CCC3CC2c2cc(-c4ccccc4)ccc23)cc1 (stereo not drawn),.,.,70,.,/,.,.
COc1ccc2[nH]cc(CCNC(=O)c3ccccc3Cl)c2c1,.,.,46,.,.,.,.
CCC1SC(=Nc2cccc(C)c2)NC1=O (stereo not drawn),.,.,.,.,.,.,/
NS(=O)(=O)c1ccc(NC(=S)N2CCC(Cc3ccccc3)CC2)cc1,.,.,80,.,.,.,31
O=C(Nc1cccc2c(=O)[nH][nH]c(=O)c12)c1ccc([N+](=O)[O-])cc1,.,.,57,/,/,.,47
Cc1cc([N+](=O)[O-])c(C)cc1-c1ccc(/C=N/n2cnnc2)o1,.,.,50,.,.,.,.
Cc1nn(C)cc1/C=N/NC(=S)Nc1ccccc1,.,.,76,.,.,.,50
CCCNC(=O)c1onc(CS(=O)(=O)c2cc(C)cc(C)c2)c1C(=O)NCCC,.,.,.,.,.,.,/
COc1ccccc1NS(=O)(=O)c1cc(NC(=S)NCCN2CCOCC2)ccc1N1CCOCC1,.,.,91,.,.,.,69
SMILES,SUMO1-SIM PPI,LMPTP block,STEP inh,Scp-1 inhibitor,GRK2 inh,DNMT1 inh,STEP inh conf
C[C@@H]1CCCCO[C@@H](CN(C)C(=O)c2ccncc2)[C@@H](C)CN([C@H](C)CO)C(=O)c2cc(NC(=O)Cc3ccccc3)ccc2O1,.,.,.,/,/,.,/
Cc1ccccc1C(=O)NCCCCc1ccccc1,.,.,46,.,.,.,.
S=c1[nH]nc(-c2cccnc2)n1/N=C/c1ccc(Br)s1,.,.,36,.,.,.,29
COc1c(C)cc(C(=O)C2CCCN(S(=O)(=O)N(C)C)C2)cc1C (stereo not drawn),.,.,.,.,.,.,/
CCOc1cc(Cl)c(S(=O)(=O)NCCCn2ccnc2)cc1Cl,.,.,.,.,.,.,/
COc1ccc(COc2ccsc2C(=O)Nc2ccc(Cl)c(Cl)c2)cc1,.,.,55,.,.,.,.
O=C(COc1ccc(Cl)cc1)Nc1ccc2oc(-c3ccncc3)nc2c1,.,.,.,.,.,.,/
COc1ccc(-n2c(SCC(=O)N3CCOCC3)nc3ccccc3c2=O)cc1,.,.,.,.,.,.,/
COC(=O)c1ccccc1NC(=O)CSc1nc(N)cc(N)n1,.,.,.,.,.,.,/
O=C(Nc1ccccc1-c1nc2ccccc2s1)C1=COCCO1,.,51,58,.,.,.,.
O=C(Nc1cccc(O)c1)C1CC(c2cccc(Br)c2)=NO1 (stereo not drawn),.,.,79,.,.,.,.
CSC1=N/C(=C\c2ccccc2F)C(=O)S1,.,.,.,.,.,.,/
O=C(CSc1nnc2ccccn12)Nc1ccc2c(c1)OCO2,.,.,.,.,.,.,/
CCc1ccccc1N1C(=O)[C@@H]2Cc3ccccc3CN2C1=O,.,.,.,.,.,.,/
Cc1cc(NC(=O)CSc2ncnc3sccc23)no1,.,.,.,.,.,.,/
COc1cc(NC(=O)c2ccno2)cc(C(=O)Nc2cccc(C(F)(F)F)c2)c1,.,.,.,.,.,.,/
O=C(Nc1cccc2ccccc12)c1ccc([N+](=O)[O-])cc1,.,.,.,.,.,.,/
COCCn1c(SCC(=O)Nc2ccc3[nH]c(=O)[nH]c3c2)nc2ccccc2c1=O,.,.,38,.,.,.,.
Cc1ccc(C)c(NC(=O)CSc2n[nH]c(-c3ccccn3)n2)c1,.,.,.,.,.,.,/
Cn1cnc2c1c(=O)n(Cc1cccc(Br)c1)c(=O)n2C,.,.,.,.,.,.,/
COC(=O)Nc1sc2c(c1C(N)=O)CCC(C)C2 (stereo not drawn),.,.,97,.,.,.,80

# Source: PubChem (several laboratories)
